HUVEC inhibit: blocks proliferation of human endothelial cells | viability, % at 10 µM (by protocol) | AID 648 | HUVEC proliferation, CellTiter-Glo luminescence, 72 h; hits give low values | 1.1% of 86,000 active;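 active = viability at or below 30%; inactive = viability above 30%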
HCT116 PTEN-null: PTEN-deleted cell growth suppression | HCT116 PTEN-null viability, CellTiter-Glo, 60 h; hits give low values | viability, % at 10 µM | 1.2% of 140,000 active | AID 827;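 active = viability at or below a set limit, 4 SD under the median of all tested compounds, cut at about 3.7% in these data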;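 note: PTEN knockout HCT116 line with beta catenin targeted HCT116 as companion control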
H69AR growth 86K: growth inhibitors of human H69AR lung tumor cells | H69AR lung tumor viability, ATP luminescence, 72 h; hits give low values | viability, % at 10 µM | 6% of 85,000 active | AID 598;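 active = viability at or below 40%; inactive = viability above 40%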;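 note: multidrug resistant small cell line overexpressing MRP-1 efflux transporter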
Phagocyt inh: macrophage phagocytosis inhibition; J774A.1 macrophage IgG-bead phagocytosis, imaging; inhibition, % at 5 µM; 0.07% of 110,000 active;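 active = inhibition above the mean of the plate negative controls plus 5 SD, cut at about 13% in these data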;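 note: phagocytic index as fraction of beads internalized from green versus red external bead signal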
bCat KO growth: beta-catenin-lacking colon tumor cell growth suppression | HCT116 beta-catenin knockout viability, CellTiter-Glo, 60 h; hits give low values | viability, % at 10 µM | 1.5% of 140,000 active;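 active = viability at or under a set limit, the compound median less 4 SD, cut at about 6% in these data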
Fibroblast inh: blocks proliferation of human lung fibroblasts; viability, % at 10 µM; LL 47 human lung fibroblast viability, ATP luminescence; hits give low values; 1.1% of 85,000 active;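 active = viability at or below 50% in the single dose screen; inactive = viability above 50%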;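 note: compound exposure lasted 72 h before the ATP readout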
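material = human LL 47 lung fibroblast cells | dosing = compounds added from tenfold dosing solution, 0.1% DMSO final | timing = overnight cell rest, 72 h compound treatment at 37 °C | measured by = CellTiter-Glo luminescence measuring cellular ATP | evaluation = % viability versus median cells-only luminescence | control set = cell-only wells, no compound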
Of the large screens only hits and unclear results are named; the others gave an inactive call. This is one part of a sample in which hits are shown more often than they occur.

O=C1NN(c2ccccc2)C(=O)/C1=C\c1cccc(OC(=O)c2cccs2)c1	H69AR growth 86K 3.8
COc1cc2cc(CN(Cc3nnnn3Cc3ccco3)C3CCCCC3)c(=O)[nH]c2cc1OC	none
COc1ccc(NC(=O)CSc2nc3ccccc3c(=O)n2CCCN2CCCCC2)c(OC)c1	HCT116 PTEN-null 3.1, bCat KO growth 2.6
C=CCc1cccc(/C=N/NC(=O)CCC(=O)Nc2ccc(C)cc2)c1O	none (no result: HUVEC inhibit, H69AR growth 86K, Fibroblast inh)
CN1CCN(c2ccccc2NC(=O)c2cccc(OCc3ccccc3)c2)CC1	HUVEC inhibit 8.2, H69AR growth 86K 11
O=C(Nc1nc2ccc(S(=O)(=O)N3CCCC3)cc2s1)C1CCCCC1	H69AR growth 86K 23, Fibroblast inh 47
CC(=O)c1cccc(NC(=O)CSc2nnc(-c3ccc(S(=O)(=O)N4CCCC4)cc3)o2)c1	none
Cc1ccc(NC(=S)N(Cc2ccco2)C2CCN(C(C)C)CC2)cc1	none (no result: HUVEC inhibit, H69AR growth 86K, Fibroblast inh)
CCOc1cc(CNCCCN2CCOCC2)cc(Br)c1OCC(=O)Nc1cccc(C(F)(F)F)c1	HCT116 PTEN-null 1.5, bCat KO growth 1.9 (no result: HUVEC inhibit, H69AR growth 86K, Fibroblast inh)
Cn1nc([N+](=O)[O-])nc1Sc1nnc(-c2ccccc2)o1	HCT116 PTEN-null 2.6, H69AR growth 86K 2.6, bCat KO growth 3.4
C=CCn1c(=O)[nH]c2cc(C(=O)N3CCN(c4cc(C)ccc4C)CC3)ccc2c1=O	H69AR growth 86K 25.4
COc1ccc(C2CC23N=C(c2ccccc2)OC3=O)cc1 (centres undefined)	none (no result: HUVEC inhibit, H69AR growth 86K, Fibroblast inh)
CCC1=NNc2cccc3c(OC)ccc1c23	HUVEC inhibit 20.9, Fibroblast inh 3.8
O=C(NCCCN1CCOCC1)c1c(O)c2cc(Br)cc(Br)c2[nH]c1=O	H69AR growth 86K 17.9 (no result: HCT116 PTEN-null, bCat KO growth)
O=C(O)CSCCOc1ccc(OCCSCC(=O)O)cc1	none (no result: HUVEC inhibit, H69AR growth 86K, Fibroblast inh)
CCC1CCCCN1C(=O)N[C@@H](Cc1ccccc1)C(=O)O (some centres undefined)	none
CCCOc1ccc(C(=O)C(CN2CCCC2)c2ccccc2)cc1 (centres undefined)	HCT116 PTEN-null 0.9, bCat KO growth 1.3 (no result: HUVEC inhibit, H69AR growth 86K, Fibroblast inh)
Cc1ccc(N(CC(O)Cn2c3ccccc3c3ccccc32)S(C)(=O)=O)c(C)c1 (centres undefined)	H69AR growth 86K 17.3
O=C(Nc1ccccn1)C(NS(=O)(=O)c1cccc2nsnc12)c1ccccc1 (centres undefined)	none (no result: Phagocyt inh)
COc1ccc(-c2oc3ncnc(NCCCN4CCOCC4)c3c2-c2ccc(OC)cc2)cc1	H69AR growth 86K 5.7
C/C(Cl)=C/Cn1c(SCc2ccc(Cl)cc2)nc2c1c(=O)[nH]c(=O)n2C	none
C=CCn1c(SCC(=O)NC(=O)NCc2ccco2)nc2sc(C)c(C)c2c1=O	H69AR growth 86K 11
CCOC(=O)N1CCN(C(=O)c2ccc3c(=O)n(CCc4ccccc4)c(=S)[nH]c3c2)CC1	H69AR growth 86K 10 (no result: Phagocyt inh)
O=C(Nc1ccccc1)NC1(C(=O)NCc2cccs2)CCCCC1	none (no result: HUVEC inhibit, H69AR growth 86K, Fibroblast inh)
CC(=O)c1cccc(NC(=O)NCc2cccnc2)c1	none
CC(C)(C)OC(=O)N1CC=C2C(C#N)=C(N)C(C#N)(C#N)C(c3cccs3)C2C1 (centres undefined)	H69AR growth 86K 23
COc1ccc(NC(=O)CSc2ccc3c4c(cccc24)C(=O)c2ccccc2-3)cc1	HCT116 PTEN-null 3.4 (no result: HUVEC inhibit, H69AR growth 86K, Phagocyt inh, Fibroblast inh)
O=C(CN(Cc1cccs1)C(=O)CN1C(=O)COc2ccccc21)NCc1ccco1	none
CCCCCn1c(=N)n(CC(O)COc2ccccc2OC)c2ccccc21 (centres undefined)	bCat KO growth 2.6 (no result: HUVEC inhibit, H69AR growth 86K, Fibroblast inh)
Cc1cc(C)cc(OCC(=O)N2N=C(C(F)(F)F)CC2(O)C(C)(C)C)c1 (centres undefined)	H69AR growth 86K 33.5 (no result: Phagocyt inh)
Cc1sc2nc(SCc3ccccc3)n(Cc3ccco3)c(=O)c2c1C	none
COc1cc2c(cc1NC(=O)CSc1nnc(Cc3cccs3)n1Cc1ccco1)oc1ccccc12	H69AR growth 86K 37
Cc1ccc(N2C(=O)C3C4CC(=O)C(c5ccccc54)C3C2=O)cc1C (centres undefined)	none (no result: HUVEC inhibit, H69AR growth 86K, Fibroblast inh)
COc1ccccc1-c1nnc(SCC(=O)c2ccc(C3CCCCC3)cc2)n1Cc1ccco1	none
COc1cc(/C=C2/C(=N)N3C=CSC3=NC2=O)ccc1OCCCOc1ccccc1C	HUVEC inhibit 15, H69AR growth 86K 6.1
Cc1nc2c3c(-c4ccccc4)nc(N4CCOCC4)nc3nn2c(C)c1CCC(=O)O	none (no result: HCT116 PTEN-null, Phagocyt inh, bCat KO growth)
CC(C)NC(=O)C(OC(=O)c1ccccc1)C(OC(=O)c1ccccc1)C(=O)O (centres undefined)	none (no result: HUVEC inhibit, H69AR growth 86K, Phagocyt inh, Fibroblast inh)
CCOc1ccc(NC(=O)c2ccccc2NC(=O)CN(C)CC(=O)Nc2ccc(C)cc2)cc1	H69AR growth 86K 37
Cc1ccc2c(CC(=O)OC(C)C(=O)NCc3ccc4c(c3)OCO4)coc2c1 (centres undefined)	none
COc1cc2c(cc1NC(=O)CSc1nnnn1-c1ccccc1)oc1ccccc12	H69AR growth 86K 19
Cc1cccc(NC(=O)c2cccc(Cn3cc(Br)c([N+](=O)[O-])n3)c2)c1C	none (no result: HUVEC inhibit, H69AR growth 86K, Fibroblast inh)
c1ccc(-c2nnc3n2N=C(c2ccc4c(c2)OCO4)CS3)nc1	none
O=C(Cn1cnc2ccccc21)Nc1cc(C(F)(F)F)ccc1N1CCOCC1	none
CC1(C)CC(=O)C(C(C#Cc2ccccc2)C2=C(O)CC(C)(C)CC2=O)=C(O)C1	H69AR growth 86K 29.4
COc1cc2c(cc1NC(=O)CN1CCN(S(=O)(=O)c3ccccc3F)CC1)oc1ccccc12	H69AR growth 86K 40
Cc1nn(Cc2ccccc2Cl)c(C)c1C(=O)NCCN1C(=O)S/C(=C\c2ccccc2)C1=O	none (no result: HUVEC inhibit, H69AR growth 86K, Fibroblast inh)
CCOc1ccc(C(=O)NC(=S)Nc2ccc(NC(=O)c3ccco3)cc2)cc1[N+](=O)[O-]	none (no result: HUVEC inhibit, H69AR growth 86K, Fibroblast inh)
O=C(CSc1nnc(CNC(=O)c2cccs2)o1)NC1CCCCC1	none
COc1cccc(CNc2cccc3cccnc23)c1O	none
COc1ccccc1C(=O)N1CCN(c2cccc(Cl)c2)CC1	Fibroblast inh 46.4 (no result: Phagocyt inh)
COc1ccc2cc3cc(C(=O)Nc4ccc5c(c4)OCCO5)oc3nc2c1	HUVEC inhibit 26.2, H69AR growth 86K 39.7
CCOC(=O)N1CC=C2C(C#N)=C(N)C(C#N)(C#N)[C@H](c3cccs3)C2C1 (some centres undefined)	H69AR growth 86K 37 (no result: Phagocyt inh)
CCOC(=O)N1CCN(c2c(NCC3CCN(Cc4cccc(C)c4)CC3)c(=O)c2=O)CC1	none
CCOC(=O)C1=C(O)/C(=C\c2cccs2)N=C1C	none (no result: HUVEC inhibit, H69AR growth 86K, Fibroblast inh)
COc1ccc(-c2oc3ncn(CCN4CCOCC4)c(=N)c3c2-c2ccc(OC)cc2)cc1	H69AR growth 86K 16
NNC(=O)c1cccc(O)c1	none (no result: HUVEC inhibit, H69AR growth 86K, Fibroblast inh)
O=C1c2[nH]nc(-c3ccccc3O)c2C(c2ccc(F)cc2)N1CC1CCCO1 (centres undefined)	none
Cc1ccnc(NC(=O)c2ccc(N3C(=O)CCC3=O)cc2)c1	none (no result: Phagocyt inh)
COc1ccc(C(C(=O)NC(C)(C)C)N(CC2CCCO2)C(=O)CCC(=O)Nc2cc(C)on2)cc1 (centres undefined)	none (no result: HUVEC inhibit, H69AR growth 86K, Fibroblast inh)
COC(=O)c1cccc(NC(=O)CN2CCN(c3ccc(OC)cc3)CC2)c1	none
COC(=O)c1ccc(CSc2nc3ccc(S(=O)(=O)N4CCOCC4)cc3[nH]2)cc1	none (no result: HUVEC inhibit, H69AR growth 86K, Fibroblast inh)
O=C(N/C(=C\c1ccccc1)C(=O)N1CCN(CCO)CC1)c1ccccc1	none (no result: HUVEC inhibit, H69AR growth 86K, Fibroblast inh)

Bioassay records (PubChem)
